From PMC4184708 (Pharmacology Research & Perspectives, 2014) come the findings set out here.

Series [1] in a line: Pharmacokinetics of vigabatrin after iv or oral administration to rats. It is filed as in vivo, male Sprague–Dawley rats.
Series [2] in a line: Pharmacokinetics of acetaminophen. It is filed as in vivo, male Sprague–Dawley rats. To be noted: rats.
A short description of series [3]: Acetaminophen deconvolution profiles and rate of gastric emptying. It is filed as in vivo, male Sprague–Dawley rats. To be noted: rats, deconvolution profile, after 30 min.
The nature of series [4]: Paracellular flux: A–B transport of [14C]-mannitol across Caco-2 cell monolayers. It is filed as in vitro ADME. The conditions noted are these: human. A general note: Caco-2 cells form a polarised layer with tight junctions and transporters.
Series [5] has as its system Caco-2 cell monolayers. Nature of the series: Transepithelial apical to basolateral. The series is classed as in vitro ADME, human. To be noted: Caco-2 monolayers, NaCl-reduced HBSS versus HBSS. The essentials:
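Caco-2 cells (passages 10–18) were seeded at 8.9·10^4 cells cm−2 on 1.12 cm2 polycarbonate inserts (0.4 μm) and run 20 days post seeding, with TEER monitored. 1.0 mmol/L test compound was applied apically, alone or with amino acid or dipeptide inhibitors (35.0–152.5 mmol/L) in NaCl-reduced HBSS (mannitol to 270–310 mOsmol L−1), or with low fat infant formula 150 mg mL−1 in water. Controls were in HBSS and NaCl-reduced HBSS.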

The test system of series [6] is Caco-2 cells. Nature of the series: Apical vigabatrin uptake in Caco-2 cells. The series is classed as in vitro ADME, human. An outline of the steps: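 Caco-2 cells (passages 10–18) were seeded at 8.9·10^4 cells cm−2 in 24-well plates and used 6 days post seeding. Low fat infant formula: 150 mg mL−1 was incubated 15 min at 37°C, centrifuged 15 min at 18000g and 4°C, and the supernatant was re-spun to remove lipids. Uptake rate is in nmol min−1 cm−2; n = 3–4.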

Series [7] in a line: Absorption rate constant. To be noted: rats. The series is classed as in vivo, male Sprague–Dawley rats.
Setting [8] is: oral coadministration with 120 mg kg^−1 acetaminophen.
Setting [9] is: rats, vigabatrin 1.0 mg kg^−1 PO, formulation 1, dietary component none.
Setting [10] is: rats, vigabatrin 1.0 mg kg^−1 PO, formulation 5, with Sar 200 mg kg^−1.
Setting [11] is: rats, vigabatrin 1.0 mg kg^−1 PO, formulation 6, with BCH 200 mg kg^−1.
Where [12] appears, read: rats, vigabatrin 10 mg kg^−1 PO, formulation 7, dietary component none.
[13] abbreviates: rats, vigabatrin 10 mg kg^−1 PO, formulation 10, with Sar 200 mg kg^−1.

What is called AUC(0-inf) is the area under the concentration-time curve extrapolated to infinity. In general, Papp refers to the rate of passage across a membrane or cell layer, normalised by area and donor concentration. High values mean ready permeation, low ones poor permeation. As a reminder, the Cmax is the highest concentration seen after dosing. The term Tmax denotes the time from dosing to the highest level.

In the case of `NC1(C(=O)O)CC2CCC1C2` (stereo not drawn) [BCH, 2-amino-2-norbornanecarboxylic acid], in series [1] (rats, oral administration of 1.0 mg kg^−1 vigabatrin), the “effect on the pharmacokinetic parameters of vigabatrin absorption” value is reported as “did not significantly alter”.
On to `CNCC(=O)O` [Sar, sarcosine], for which the “effect on tmax of vigabatrin” value in series [1] (rats, oral coadministration with 1.0 and 10.0 mg kg^−1 vigabatrin) is reported as “significant prolonging effect”. In series [1] (rats, oral coadministration with vigabatrin), the “effect on Cmax of vigabatrin” value was “significantly decreased”. For the same molecule, in series [2] (setting [8]), the “effect on Cmax of acetaminophen” value was “did not alter” and the “effect on tmax of acetaminophen” value is “did not alter”.
With `CC(=O)Nc1ccc(O)cc1` [acetaminophen], the total exposure AUC(0-inf) in series [2] (male, Sprague-Dawley, rat, plasma, iv, 120 mg/kg, AUC0–∞, acetaminophen 120 mg kg^−1 iv, formulation 00, dietary component none) is 155000 ± 4000 ng·h/mL. In series [2] (male, Sprague-Dawley, rat, plasma, iv, 120 mg/kg, ke, acetaminophen 120 mg kg^−1 iv, formulation 00, dietary component none), this molecule gave a k el of 0.000306 s⁻¹. Besides, the Fabs in series [2] (acetaminophen 120 mg kg^−1 iv, formulation 00, dietary component none) worked out at 100 ± 3%. Also, the “cumulative fraction of acetaminophen absorbed” value in series [3] was “about 90%”.
The molecule `OC[C@@H](O)[C@@H](O)[C@H](O)[C@H](O)CO` [mannitol, D-[1-^14C]-mannitol] yielded a Papp in series [4] of 0.16 ×10⁻⁶ cm/s.
For `C=CC(N)CCC(=O)O` (stereo not drawn) [vigabatrin], the “transport of vigabatrin in the apical to basolateral direction” value in series [5] is listed as “unaffected”. The “apical vigabatrin uptake rate” value in series [6] (apical pH 6.0, control) is given as 1.01 ± 0.11 nmol min^−1 cm^−2; in series [6] (apical pH 6.0, in the presence of Gly-Gly) it was 0.48 ± 0.07 nmol min^−1 cm^−2; in series [6] (apical pH 6.0, in the presence of low fat infant formula), 0.53 ± 0.09 nmol min^−1 cm^−2; in series [6] (apical pH 7.4, control), 0.31 ± 0.04 nmol min^−1 cm^−2; in series [6] (apical pH 7.4, in the presence of Gly-Gly) it was 0.25 ± 0.03 nmol min^−1 cm^−2; in series [6] (apical pH 7.4, in the presence of low fat infant formula) it was 0.28 ± 0.06 nmol min^−1 cm^−2. In series [1] (male, Sprague-Dawley, rat, plasma, iv, 1 mg/kg), this molecule showed a clearance of 7.1 mL/min/kg. In series [1] (male, Sprague-Dawley, rat, plasma, po, 10 mg/kg, AUC0–∞, rats, vigabatrin 10 mg kg^−1 PO, formulation 7, dietary component none), this molecule yielded an AUC(0-inf) of 17800 ± 808 ng·h/mL. The molecule further displayed a Cmax in series [1] (male, Sprague-Dawley, rat, plasma, po, 10 mg/kg, Cmax, rats, vigabatrin 10 mg kg^−1 PO, formulation 7, dietary component none) of 13600 ± 953 ng/mL. Besides, the k el in series [1] (male, Sprague-Dawley, rat, plasma, po, 10 mg/kg, ke, rats, vigabatrin 10 mg kg^−1 PO, formulation 7, dietary component none) was 0.000194 s⁻¹. Besides, in series [1] (male, Sprague-Dawley, rat, plasma, po, 10 mg/kg, tmax, median [Q1, Q3], rats, vigabatrin 10 mg kg^−1 PO, formulation 7, dietary component none), the Tmax was 19.8 min. Further, the “time of maximal plasma concentration (Cmax) after oral administration” value in series [1] (rats, oral administration of 1.0 or 10.0 mg kg^−1 vigabatrin) fell in the range of 0.25 to 0.33 h. In addition, the CL amounted to 9.68 ± 0.5 mL/min/kg in series [1] (setting [9]); 9.53 ± 0.383 mL/min/kg in series [1] (setting [10]); 9.13 ± 0.333 mL/min/kg in series [1] (setting [11]); 9.45 ± 0.4 mL/min/kg in series [1] (setting [12]); 10.6 ± 0.533 mL/min/kg in series [1] (setting [13]). Further, the Fabs was determined as 72 ± 4% in series [1] (setting [9]); 73 ± 3% in series [1] (setting [10]); 76 ± 3% in series [1] (setting [11]); 100% in series [1] (rats, vigabatrin 1.0 mg kg^−1 iv, formulation 0, dietary component none); 74 ± 3% in series [1] (setting [12]); 66 ± 3% in series [1] (setting [13]). Further, the ka amounted to 5.2 ± 0.3 in series [7] (vigabatrin 1 mg kg^−1, DC fitted to eq. 9, with Low fat milk); 5.3 ± 0.9 in series [7] (vigabatrin 1 mg kg^−1, DC fitted to eq. 9, with Milk); 2.9 ± 0.2 in series [7] (vigabatrin 1 mg kg^−1, DC fitted to eq. 9, with Sar); 2.6 ± 0.1 in series [7] (vigabatrin 1 mg kg^−1, PC fitted to eq. 10, with Low fat milk); 2.8 ± 0.3 in series [7] (vigabatrin 1 mg kg^−1, PC fitted to eq. 10, with Milk); 1.6 ± 0.1 in series [7] (vigabatrin 1 mg kg^−1, PC fitted to eq. 10, with Sar). Moreover, the ka in series [7] (vigabatrin 1 mg kg^−1, deconvolution curve (DC) fitted to eq. 9, Control) was found to be 7.9 ± 1.9; in series [7] (vigabatrin 10 mg kg^−1, DC fitted to eq. 9, with Low fat milk) it was 5.0 ± 0.3; in series [7] (vigabatrin 10 mg kg^−1, DC fitted to eq. 9, with Milk), 4.1 ± 0.5; in series [7] (vigabatrin 10 mg kg^−1, DC fitted to eq. 9, with Sar) it was 3.2 ± 0.2; in series [7] (vigabatrin 10 mg kg^−1, PC fitted to eq. 10, with Low fat milk), 2.6 ± 0.1; in series [7] (vigabatrin 10 mg kg^−1, PC fitted to eq. 10, with Milk) it was 2.6 ± 0.3. The ka in series [7] (vigabatrin 10 mg kg^−1, PC fitted to eq. 10, with Sar) was determined as 1.7 ± 0.1; in series [7] (vigabatrin 10 mg kg^−1, deconvolution curve (DC) fitted to eq. 9, Control), 8.1 ± 2.3.
